Data reported in ChEMBL document CHEMBL1155028, “Synthesis and pharmacological investigation of novel 2-aminothiazole-privileged aporphines” (Bioorg Med Chem, 2008).

Legend:
Type in all cases: cell-based
D(2) dopamine receptor = D(2) dopamine receptor (Homo sapiens, UniProt P14416); assay: Displacement of [3H]spiperone from human dopamine D2 receptor expressed in HEK293 cells
D(1A) dopamine receptor = D(1A) dopamine receptor (Homo sapiens, UniProt P21728); assay: Displacement of [3H]SCH-23390 from human dopamine D1 receptor expressed in HEK293 cells
[1] = target: T1, 5-hydroxytryptamine receptor 1A (Rattus norvegicus, UniProt P19327); assay: Displacement of [3H]8-OH-DPAT from rat 5HT1A receptor expressed in CHO cells
T1 sequence (P19327 whole entry): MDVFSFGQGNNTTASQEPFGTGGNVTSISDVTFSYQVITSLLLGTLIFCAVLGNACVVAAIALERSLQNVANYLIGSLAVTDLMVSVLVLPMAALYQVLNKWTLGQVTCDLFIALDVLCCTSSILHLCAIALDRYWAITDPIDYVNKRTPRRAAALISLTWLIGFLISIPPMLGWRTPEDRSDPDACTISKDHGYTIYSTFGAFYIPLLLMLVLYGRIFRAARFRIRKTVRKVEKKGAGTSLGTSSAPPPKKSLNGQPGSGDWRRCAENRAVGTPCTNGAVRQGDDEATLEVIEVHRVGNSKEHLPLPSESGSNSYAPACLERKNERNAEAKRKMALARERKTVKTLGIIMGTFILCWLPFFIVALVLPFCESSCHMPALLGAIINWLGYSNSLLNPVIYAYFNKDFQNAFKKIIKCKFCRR

[2] = target: T2, 5-hydroxytryptamine receptor 1A (Rattus norvegicus) (UniProt P19327); assay: Displacement of [3H]8-OH-DPAT from rat 5HT1A receptor expressed in CHO cells at 10 uM
T2 sequence (whole entry): T1 sequence (P19327 whole entry)
How it was run: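 Duplicate incubations ran 50 min at 30 °C in 50 mM Tris, 4 mM MgCl2, pH 7.4. Nonspecific binding was set with 10 µM WAY100635. Bound ligand was separated on GF/B filters, washed with cold Tris/EDTA buffer, and counted by liquid scintillation.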

D(1A) dopamine receptor, sequence (P21728 whole entry): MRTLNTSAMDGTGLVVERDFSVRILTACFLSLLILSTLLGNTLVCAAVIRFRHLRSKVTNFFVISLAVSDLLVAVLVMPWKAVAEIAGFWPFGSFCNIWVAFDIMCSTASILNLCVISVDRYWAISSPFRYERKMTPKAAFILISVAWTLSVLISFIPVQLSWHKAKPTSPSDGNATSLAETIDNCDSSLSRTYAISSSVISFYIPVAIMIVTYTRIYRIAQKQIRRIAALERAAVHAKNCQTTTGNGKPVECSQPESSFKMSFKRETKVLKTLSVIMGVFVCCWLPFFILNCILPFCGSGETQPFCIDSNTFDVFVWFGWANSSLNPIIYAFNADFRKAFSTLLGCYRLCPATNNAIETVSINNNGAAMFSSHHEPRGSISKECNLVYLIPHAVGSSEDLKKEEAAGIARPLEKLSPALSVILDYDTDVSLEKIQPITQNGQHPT
D(2) dopamine receptor, sequence (P14416 whole entry): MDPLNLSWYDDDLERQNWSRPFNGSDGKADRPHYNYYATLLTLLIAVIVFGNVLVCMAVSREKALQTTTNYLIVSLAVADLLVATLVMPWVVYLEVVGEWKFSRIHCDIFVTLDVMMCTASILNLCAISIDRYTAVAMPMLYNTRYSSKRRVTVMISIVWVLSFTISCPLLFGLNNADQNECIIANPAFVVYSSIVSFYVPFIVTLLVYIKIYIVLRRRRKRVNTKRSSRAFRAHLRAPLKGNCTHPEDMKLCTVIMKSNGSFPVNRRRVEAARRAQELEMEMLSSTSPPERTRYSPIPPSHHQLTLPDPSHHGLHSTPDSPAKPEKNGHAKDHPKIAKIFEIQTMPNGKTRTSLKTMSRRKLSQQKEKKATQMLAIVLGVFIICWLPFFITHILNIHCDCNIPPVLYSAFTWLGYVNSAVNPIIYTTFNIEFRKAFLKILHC

Row | Structure (SMILES) | Ki (D(2) dopamine receptor) [nM] | Ki (D(1A) dopamine receptor) [nM] | Ki [1] [nM] | Activity [2] [%]
1 | CN1CCc2c3c(cc4nc(N)sc24)-c2c(ccc(O)c2O)C[C@H]31 | 328 | 2520 |  | 
2 | COc1cc2c3c(c1)-c1c(N)cccc1C[C@H]3N(C)CC2 |  | 78 | 640 | 94
3 | NCCc1c[nH]c2ccc(O)cc12 |  |  |  | 100
4 | COc1cc2c3c(c1)-c1c(ccc4sc(N)nc14)C[C@H]3N(C)CC2 |  |  |  | 48.1
5 | CCCCC(=O)Oc1cccc2c1-c1cc(OC)cc3c1[C@@H](C2)N(C)CC3 |  | 116 | 151 | 100
6 | CN1CCc2cc(N)cc3c2[C@H]1Cc1cccc(N)c1-3 |  | 2920 | 2300 | 48.1
